# Screens: PubChem, several laboratories
# An excerpt weighted towards active compounds, which were near 2.7% of everything screened.
# NR2E3 ag-1: activates human NR2E3 receptor | CHO-S Gal4-NCOR/VP16-NR2E3 two-hybrid, luciferase | inhibition of corepressor binding, % at 3.98 µM | 360,000 tested, 0.35% active | AID 602229;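 active = inhibition above the mean of all tested compounds plus 3 SD, cut at about 70% in these data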;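 note: 0% = DMSO with NR2E3 transfected cells and 100% = cells lacking NR2E3 construct; higher means lower luciferase signal from less NR2E3 corepressor binding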
# Target sequence (Q9Y5X4 whole entry, looked up, the tested form may be a part): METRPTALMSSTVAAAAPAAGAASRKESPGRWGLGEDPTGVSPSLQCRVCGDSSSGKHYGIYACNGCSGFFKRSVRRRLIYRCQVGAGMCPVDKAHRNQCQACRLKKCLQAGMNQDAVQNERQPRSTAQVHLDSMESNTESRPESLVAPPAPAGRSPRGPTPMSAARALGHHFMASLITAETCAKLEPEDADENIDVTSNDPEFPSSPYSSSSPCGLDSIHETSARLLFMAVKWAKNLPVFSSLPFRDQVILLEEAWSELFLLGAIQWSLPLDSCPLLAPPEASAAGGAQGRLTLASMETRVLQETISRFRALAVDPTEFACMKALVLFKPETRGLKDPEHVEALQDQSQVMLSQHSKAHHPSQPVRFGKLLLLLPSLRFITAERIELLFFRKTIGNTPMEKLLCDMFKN
# MC4R antagonist: human MC4R antagonism in cAMP assay; MC4R-expressing cells, MTII-stimulated cAMP, LANCE TR-FRET; inhibition, % at 6.5 µM; 360,000 tested, 0.48% active; P32245;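 active = inhibition above its plate's cutoff, the mean of tested wells on that plate plus 3 SD, cut at about 29% in these data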;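 note: 0% = Melanotan II alone and 100% = Melanotan II plus saturating MCL0020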
#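 Material: U2OS-MC4R stable cell line | Reagent: Melanotan II challenge after compound preincubation | Doses: One concentration, 6.5 µM nominal | Incubation: 30-min compound preincubation, 1-h Melanotan II challenge, 1-h detection, room temperature | Signal: TR-FRET cAMP assay | Replicates: One well per compound, no replicates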
# NR1D1 modulator: modulators of human Rev-erb alpha DNA binding. Rev-erbα–FITC-DNA binding, fluorescence polarization, 90 min. activity, % at 10 µM. 370,000 tested, 0.79% active. AID 1259318;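 active = activity above about 14%, limit read from the data; passing the limit was not always enough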;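 note: 0% = DMSO wells with 35 nM protein and 100% = DMSO wells with 750 nM protein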
# MC4R barr agon: activates human MC4R beta-arrestin recruitment; activation, % at 8.9 µM; U2OS MC4R beta-arrestin complementation, luminescence; percent of melanotan II response, DMSO zero; 360,000 tested, 0.98% active; AID 540308; P32245;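 active = activation above a per-plate cutoff, the mean activation of sample wells on that plate plus 3 SD, cut at about 8% in these data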
# NR2E3 ag-2: activates human photoreceptor nuclear receptor NR2E3; 320,000 tested, 0.12% active; Q9Y5X4; inhibition of corepressor binding, % at 4.78 µM; GST-NR2E3/biotin-RetCOR TR-FRET, 1536-well;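 active = percent inhibition above the cutoff of mean plus 3 SD of all tested compounds, set per screening campaign, cut at about 20% in these data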;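 note: 0% = DMSO wells and 100% = biotin wells as full block of FRET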
#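 system = GST-tagged NR2E3 plus biotinylated RetCOR corepressor | input = 1.35 nM GST-NR2E3 | also added = 7 nM biotin-RetCOR | schedule = 5 h incubation at 4 °C | measured by = TR-FRET with europium anti-GST and streptavidin-D2, 340 nm excitation | read-out = percent loss of FRET ratio relative to control wells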
# PG9 Ab binder: PG9 antibody binding by small molecule | inhibition, % at 6.7 µM | 360,000 tested, 0.43% active | TR-FRET gp120-PG9 antibody binding; in the data active = inhibition above about 8.5%
# PG9 binder conf: PG9 antibody binding, confirmed; shares compounds with PG9 Ab binder; TR-FRET PG9 antibody binding, biochemical; inhibition, % at 6.7 µM; 1,500 tested, 90% active; in the data active = inhibition above about 9%
# PGV04 Ab binding: counter-screen for PG9 binders: binding control antibody PGV04 | shares compounds with PG9 Ab binder | 1,500 tested, 95% active | AID 651604 | inhibition, % at 6.7 µM | TR-FRET PGV04 antibody-gp120 binding, biochemical; in the data active = inhibition above about 9.5%
# * = called active by the depositor; x = not tested or not shown.
SMILES,NR2E3 ag-1,MC4R antagonist,NR1D1 modulator,MC4R barr agon,NR2E3 ag-2,PG9 Ab binder,PG9 binder conf,PGV04 Ab binding
COc1cccc(N=Cc2c(O)n(-c3cccc(C)n3)c(=O)c3ccccc23)c1,-9,7,-3,-1,2,-1,x,x
COc1cccc(C2C(C(=O)c3ccc(C)o3)=C(O)C(=O)N2c2cc(C)on2)c1 (centres undefined),-42,10,-5,-1,12,8.7*,17*,22*
Cc1cc2c(s1)c1cnn(Cc3cc(F)ccc3F)c(=O)c1n2C,x,x,15,x,x,x,x,x
CN(C)C(CNC(=O)c1ccc2[nH]c(=O)c(=O)[nH]c2c1)c1ccco1 (centres undefined),16,5,1,-1,3,1,x,x
COc1ccc(-c2nnc(SCc3nc4ccccc4c(=O)[nH]3)o2)cc1,-15,-15,7,8.2*,-1,8.9*,12*,14*
CC[C@@]1(O)C(=O)OCc2c1cc1n(c2=O)Cc2cc3c(CN(C)C)c(O)ccc3nc2-1,44,-13,16,-1,14,12*,12*,20*
COc1ccc(Cn2c(O)c(C=Nc3ccc(OC)cc3)c3ccccc3c2=O)cc1,-2,0,3,-3,3,1,x,x
Cc1ccc(C(=O)NCCN(C)C)c(C)c1,-15,2,5,-2,-2,3,x,x
Cc1ccccc1N1CCN(C2CCCN(C(=O)CCN3CCCCC3=O)C2)CC1 (centres undefined),-12,7,-2,-1,-1,3,x,x
COc1ccc(C(C(=O)NC2CCCCC2)N(C(=O)CCl)c2ccc(OC)cc2)cc1 (centres undefined),-30,7,x,1,-2,x,x,x
Cc1ccc(F)c(S(=O)(=O)NC(=O)C2(C)CCN2C(=O)Cc2cccs2)c1 (centres undefined),-35,5,0,0,x,2,x,x
O=C1C2C3c4ccccc4C(c4ccccc43)C2C(=O)N1c1cccc2cccnc12 (centres undefined),-7,0,5,-1,-2,10*,5,7
N#Cc1ccc(Nc2nc(NCc3ccccc3)nc3ccsc23)cc1,-51,2,-8,4,x,-1,x,x
O=c1c2cc3c(nc2[nH]c(=S)n1-c1ccccc1)CCCC3,-8,-3,22,0,4,22*,31*,34*
COC(=O)c1cc(Br)c(=O)n(-c2cccc(F)c2)c1,-8,2,5,2,4,11*,19*,23*
Cc1ccc(NC(=O)c2cc([N+](=O)[O-])ccc2N2CCCC2)cc1,-12,0,2,-2,0,-1,x,x
COc1ccc2c(c1)CC/C2=N\OC(=O)c1ccccc1OC,-13,-4,-1,1,4,0,x,x
COc1ccc(/C(O)=C2/C(=O)C(=O)N(CCN(C)C)C2c2ccc(F)cc2)cc1Cl (centres undefined),2,2,11,-1,9,9.5*,20*,23*
CCn1c(=NC(=O)c2cccc(N3C(=O)CCC3=O)c2)sc2c(OC)ccc(OC)c21,-15,5,19,0,5,0,x,x
CCOC(=O)c1sc(NC(=O)c2cccc(S(=O)(=O)N3CCN(C)CC3)c2)cc1C,-12,5,3,-1,-3,0,x,x
COc1ccc(C2NC(=O)c3sc4nc(C)c(C(C)=O)c(-c5ccc(Cl)cc5)c4c3N2)cc1 (centres undefined),-2,-10,3,4,-3,9.3*,22*,40*
O=C(Nc1nc2ccccc2c(=O)s1)c1ccc(F)cc1Cl,-24,-12,-4,-2,0,71*,60*,77*
COc1ccc(C)cc1NC(=O)CSc1nnc(-c2ccc(Br)cc2)o1,-10,1,9,4,6,11*,19*,26*
COc1ccc2c(C)cc(SCC(=O)NC3CCCC3)nc2c1,7,1,5,-2,x,11*,15*,29*
O=C(NCc1cccc(Cl)c1)c1ccc(S(=O)(=O)N2CCCCC2)cc1,-39,13,0,-1,x,-2,x,x
SMILES,NR2E3 ag-1,MC4R antagonist,NR1D1 modulator,MC4R barr agon,NR2E3 ag-2,PG9 Ab binder,PG9 binder conf,PGV04 Ab binding
COc1ccc(-c2c(C)nn3c(N)c(C#N)cnc23)cc1OC,-2,-3,4,-1,0,-1,x,x
Cc1nn(CC(=O)Nc2ccc3c(c2)OCO3)c(C)c1Cl,-6,-3,0,-3,-3,-2,x,x
C/C(=N\NC(=O)C1COc2ccccc2O1)c1ccc(Cl)s1 (centres undefined),11,12,-2,5,-2,24*,6,8
CCOC(=O)c1cc(-c2ccc(C)cc2)nc2nc(SC)[nH]c(=O)c12,19,-2,1,3,1,24*,33*,34*
Cc1nc(N2CCC(C)CC2)c2c(C)c(C(=O)Nc3ccc(C(F)(F)F)cc3)sc2n1,-10,17,15,8,0,42*,8,11*
CCCCOc1ccc(C2C(C(=O)c3ccc(C)o3)=C(O)C(=O)N2Cc2ccco2)cc1 (centres undefined),10,6,-7,-1,15,19*,23*,27*
O=C(CCl)N=c1sccn1Cc1cccc2ccccc12,-1,14,7,7,x,2,x,x
COc1ccc(C2C(C(=O)c3ccc(C)o3)=C(O)C(=O)N2Cc2cccnc2)cc1 (centres undefined),-22,7,2,-1,11,13*,23*,29*
CCCC(=O)Nc1ccc(C(=O)Nc2ccc([N+](=O)[O-])cc2OC)cc1,-2,-10,-2,5,3,10*,9.5*,17*
CNc1cc(C)nc(-n2nc(C)cc2C)n1,-14,5,1,0,-2,-1,x,x
COc1ccc2nc(SCC(=O)NC3CCCCC3)[nH]c2c1,-6,2,1,1,0,1,x,x
COc1ccccc1NC(=O)CSc1nnc(-c2ccc(C)cc2)o1,-104,5,-3,-1,1,-1,x,x
